Compound activity from PubChem.
Compounds with a hit are over-represented: about 2.9% of the library has one in this group of screens.
TRPC6 inhibitor – inhibitors of mouse TRPC6 channel; Q61143; HEK293-TRPC6, membrane potential dye, ACh-evoked depolarization; active compounds read low; B-score at 10 µM; hit rate 1.1% among 310,000; AID 2553;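 active = B-score under library mean minus 3 SD, initial fluorescence not abnormally high, positive integrated signal ratio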;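 note: B-score derived from integrated fluorescence ratio over the kinetic read; more negative B-score means stronger inhibition of depolarization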
TRPC4 potent – TRPC4 (mouse) allosteric potentiation | Q9QUQ5 | AID 2227 | hit rate 0.42% among 310,000 | HEK293 TRPC4beta/mu-opioid, DAMGO EC20, Fluo-4 Ca2+ flux; active compounds read high | B-score at 10 µM;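 active = B-score of calcium response area above 5 SD of library B-scores, with initial fluorescence ratio within 5 SD of library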;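 note: B-score of integrated fluorescence ratio over time as area under calcium response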
Target sequence (Q9QUQ5 whole entry, looked up): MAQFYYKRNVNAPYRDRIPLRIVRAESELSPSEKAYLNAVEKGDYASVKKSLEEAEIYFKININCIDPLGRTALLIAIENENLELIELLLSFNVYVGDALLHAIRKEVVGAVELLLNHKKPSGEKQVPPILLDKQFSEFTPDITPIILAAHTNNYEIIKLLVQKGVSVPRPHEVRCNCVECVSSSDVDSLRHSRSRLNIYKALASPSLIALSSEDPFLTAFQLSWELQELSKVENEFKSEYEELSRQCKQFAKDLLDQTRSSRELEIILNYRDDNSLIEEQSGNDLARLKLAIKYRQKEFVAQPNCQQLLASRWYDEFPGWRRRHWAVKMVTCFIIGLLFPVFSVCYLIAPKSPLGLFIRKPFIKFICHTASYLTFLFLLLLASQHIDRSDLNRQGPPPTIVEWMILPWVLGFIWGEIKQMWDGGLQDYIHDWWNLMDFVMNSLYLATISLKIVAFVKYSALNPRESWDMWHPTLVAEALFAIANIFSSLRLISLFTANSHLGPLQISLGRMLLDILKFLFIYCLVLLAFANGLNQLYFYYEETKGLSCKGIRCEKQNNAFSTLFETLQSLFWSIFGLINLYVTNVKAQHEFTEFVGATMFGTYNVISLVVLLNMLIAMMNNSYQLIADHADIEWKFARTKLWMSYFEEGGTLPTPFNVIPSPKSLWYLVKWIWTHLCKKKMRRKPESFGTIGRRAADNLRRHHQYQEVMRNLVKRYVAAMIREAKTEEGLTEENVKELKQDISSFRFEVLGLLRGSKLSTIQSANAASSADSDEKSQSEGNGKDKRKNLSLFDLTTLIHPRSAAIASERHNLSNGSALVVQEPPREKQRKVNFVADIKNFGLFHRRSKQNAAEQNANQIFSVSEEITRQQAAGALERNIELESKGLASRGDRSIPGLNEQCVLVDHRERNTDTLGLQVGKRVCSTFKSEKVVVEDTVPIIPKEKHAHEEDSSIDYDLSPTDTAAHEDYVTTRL
TRPC4 inh – inhibitors of mouse TRPC4 channel; Q9QUQ5; HEK293 TRPC4beta/mu-opioid, DAMGO-evoked Fluo4 calcium flux; active compounds read low; B-score at 10 µM; hit rate 0.39% among 300,000;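 active = B-score over 3 SD under the library average, no early fluorescence shift, positive overall ratio signal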
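material = TRPC4beta/mu-opioid receptor HEK293 cell line | probe or stimulus = sequential submaximal and maximal DAMGO stimulation | compound dosing = one concentration per compound | measured by = Fluo4 Ca2+ flux fluorescence | evaluation = integrated fluorescence ratio relative to baseline, converted to per-well B score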
TRPC4 agonist – TRPC4 (mouse) channel activation; Q9QUQ5; HEK293 TRPC4beta/mu-opioid, Fluo4 calcium fluorescence; active compounds read high; B-score at 10 µM; hit rate 0.49% among 310,000; AID 2237;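 active = B-score above 5 SD of library B-scores, and initial fluorescence ratio not above library mean plus 5 SD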;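 note: positive B-score marks a calcium rise read as TRPC4 activation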
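Material: HEK293 stable line with TRPC4beta plus mu-opioid receptor; technique: Fluo4 calcium-sensitive dye fluorescence, kinetic, 1 Hz baseline; timing: Fluo4 dye loading 45 min at room temperature, 110 s recording; controls: assay buffer as low control, maximal DAMGO as high control; read-out: integrated baseline-normalised fluorescence ratio, converted to per-well B score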
TRPC6 activator – activators of mouse TRPC6 channel; Q61143; HEK293-TRPC6 membrane potential dye fluorescence; active compounds read high; B-score at 10 µM; hit rate 0.13% among 310,000; AID 2550;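 active = B-score of the integrated fluorescence ratio above library mean plus 3 SD, and starting fluorescence ratio within library mean plus 5 SD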;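 note: higher score means more depolarization so channel activation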
Kir21 inh – Kir2.1 (mouse) channel inhibition; P35561; HEK293-Kir2.1, FluxOR thallium flux fluorescence; active compounds read low; B-score at 10 µM; hit rate 0.85% among 310,000; AID 1672;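 active = fluorescence ratio B-score at or below minus 3 SD of library scores, with starting-brightness B-score within 2 SD, cut at about -4.2 in these data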;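 note: channel flux triggered by added potassium and thallium sulfate stimulus; B-score of peak minus minimum fluorescence over baseline after thallium stimulus; more negative B-score means stronger Kir2.1 block with less thallium influx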
TRPC4 sel inh 2 – second check of whether TRPC6 inhibitors also affect mouse TRPC4; shares compounds with TRPC6 inhibitor; HEK293 TRPC4/MOR, membrane potential dye fluorescence; channel activated by saturating DAMGO dose; inhibition, % at 10 µM; hit rate 42% among 920; AID 2776;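 active = compounds whose fluorescence signal differed from control wells by over 3 SD, either direction, in both duplicate plates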
TRPC4 spec – tests whether TRPC6 inhibitors also affect mouse TRPC4; hit rate 61% among 920; shares compounds with TRPC6 inhibitor; AID 2777; activity change, negative = inhibition, % at 10 µM; HEK293 TRPC4/mu-opioid, membrane potential fluorescence;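 active = rise or fall in signal beyond 3 SD of buffer-only wells in both replicate plates, either sign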;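 note: integrated kinetic ratio of fluorescence range over baseline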
HEK293 MPD ctr 2-1 – second check of TRPC6 inhibitor effects in parental HEK293 cells. AID 2779. shares compounds with TRPC6 inhibitor. hit rate 31% among 920. signal change vs control, % at 10 µM. parental HEK293 membrane potential dye fluorescence; maximal acetylcholine challenge after compound addition;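 active = membrane potential signal moving either way by over 3 SD of the maximum-effect control, in both duplicate plates, meaning non-specific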
HEK293 MPD ctr-1 – checks TRPC6 inhibitor effects in parental HEK293 cells; shares compounds with TRPC6 inhibitor; parental HEK293 membrane potential dye fluorescence; membrane potential signal change, % at 10 µM; hit rate 60% among 920;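 active = membrane potential signal shifting up or down by more than 3 SD of buffer-only wells, on both duplicate plates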
HEK293 MPD ctr-2 – counter-screen for TRPC6 modulators: effect in parental HEK293 cells; membrane potential signal change, % at 10 µM; AID 488924; membrane potential dye fluorescence; hit rate 51% among 2,400; shares compounds with TRPC6 inhibitor;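 active = membrane potential signal moves up or down beyond 5 SD from buffer-only wells, on both duplicate plates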
HEK293 MPD ctr 2-2 – second counter-screen for TRPC6 modulators: effect in parental HEK293 cells; shares compounds with TRPC6 inhibitor; hit rate 14% among 2,400; membrane potential dye fluorescence; after compound, maximal acetylcholine stimulation; inhibition, % at 10 µM;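 active = membrane potential signal drops by more than 5 SD from the mean control signal, in both duplicate plates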;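 note: plate controls were acetylcholine ECmax control wells for no effect and buffer only wells for full effect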
TRPC4/MOR mod – mouse TRPC4 off-target activity of TRPC6 modulators | shares compounds with TRPC6 inhibitor | HEK293 TRPC4/mu-opioid, membrane potential fluorescence | percent change from control (negative = decrease, positive = increase), % at 10 µM | hit rate 69% among 2,400 | AID 488927;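 active = membrane potential signal moved up or down beyond 5 SD of buffer control wells, in both duplicate plates, actives on both sides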;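 note: plate controls were assay buffer wells for no effect and DAMGO maximal-effect wells for full effect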
TRPC4 ctr inh 2 – second selectivity test of TRPC6 modulators against mouse TRPC4. shares compounds with TRPC6 inhibitor. HEK293 TRPC4/mu-opioid, membrane potential dye fluorescence; stimulated with maximal-effect DAMGO. inhibition, % at 10 µM. hit rate 55% among 2,400. AID 488928;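 active = drop in membrane potential signal beyond 5 SD of the control wells in both duplicate plates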;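 note: TRPC4 counter screen for TRPC6 hits run under conditions tuned for TRPC6 not TRPC4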
TRPC6 inh conf – mouse TRPC6 inhibitor confirmation; shares compounds with TRPC6 inhibitor; HEK293-TRPC6, membrane potential dye, ACh-evoked depolarization; hit rate 43% among 3,300; inhibition, % at 10 µM;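 active = fluorescence ratio falls more than 5 SD below the full-stimulation control mean, in both duplicate runs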;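 note: integrated fluorescence ratio of peak minus minimum over baseline after agonist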
TRPC6 act conf – mouse TRPC6 activator confirmation | shares compounds with TRPC6 inhibitor | HEK293-TRPC6 membrane potential dye fluorescence, FDSS | activation, % at 10 µM | hit rate 11% among 2,800 | AID 488961;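 active = ratio signal rise beyond 5 SD above unstimulated control wells' mean, seen in both duplicate runs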;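 note: plate controls were buffer EC0 wells for no effect and acetylcholine ECmax response for full effect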
* hit, by the source's call.

How did CCCC(C(=O)NC1CCCC1)N(Cc1ccccc1)C(=O)c1snc(C(N)=O)c1N (stereo not drawn) do in these assays?
TRPC6 inhibitor: inactive; TRPC4 potent: inactive; TRPC4 inh: inactive; TRPC4 agonist: inactive; TRPC6 activator: inactive; Kir21 inh: 1.97

What do the screens show for `O=C(COc1ccc2c3c(c(=O)oc2c1)CCCC3)NC(Cc1ccc(Cl)cc1)C(=O)O` (stereo not drawn)?
TRPC6 inhibitor: -6.97*; TRPC4 potent: inactive; TRPC4 inh: inactive; TRPC4 agonist: inactive; TRPC6 activator: inactive; Kir21 inh: 1.55; TRPC4 sel inh 2: inactive; TRPC4 spec: 4.7%*; HEK293 MPD ctr 2-1: inactive; HEK293 MPD ctr-1: 2.1%*; TRPC6 inh conf: inactive; TRPC6 act conf: inactive

Results for CCOc1ccc(CCNC(=O)CN2C(=O)c3cccnc3Oc3ccc(Cl)cc32)cc1 ?
TRPC6 inhibitor: inactive; TRPC4 potent: inactive; TRPC4 inh: inactive; TRPC4 agonist: inactive; TRPC6 activator: inactive; Kir21 inh: -0.78

Results for c1ccc(-c2nc3nc4ccccc4nc3n2Cc2ccco2)cc1 ?
TRPC6 inhibitor: inactive; TRPC4 potent: inactive; TRPC4 inh: inactive; TRPC4 agonist: inactive; TRPC6 activator: inactive; Kir21 inh: -0.71

What do the screens show for `COC(=O)c1cccc2c1-c1ccccc1/C2=N\NC(N)=O`?
TRPC6 inhibitor: inactive; TRPC4 potent: inactive; TRPC4 inh: inactive; TRPC4 agonist: inactive; TRPC6 activator: inactive; Kir21 inh: 0.15

What do the screens show for `CCO[C@@H]1OC(C(=O)NCc2ccccc2)=C[C@H](c2coc3ccccc3c2=O)[C@H]1CCCO`?
TRPC6 inhibitor: inactive; TRPC4 potent: inactive; TRPC4 inh: inactive; TRPC4 agonist: inactive; TRPC6 activator: inactive; Kir21 inh: 1.7

What do the screens show for `COc1ccc(-c2noc(C(=O)NCc3ccc(F)cc3)n2)cc1OC`?
TRPC6 inhibitor: inactive; TRPC4 potent: inactive; TRPC4 inh: inactive; TRPC4 agonist: inactive; TRPC6 activator: inactive; Kir21 inh: 0.12

How did Cc1ccc2c(c1)c1c(n2CC(O)CN2CCC(C)CC2)CCCC1 (stereo not drawn) do in these assays?
TRPC6 inhibitor: -5.81*; TRPC4 potent: inactive; TRPC4 inh: inactive; TRPC4 agonist: inactive; TRPC6 activator: inactive; Kir21 inh: -2.18; HEK293 MPD ctr-2: inactive; HEK293 MPD ctr 2-2: inactive; TRPC4/MOR mod: 12.5%*; TRPC4 ctr inh 2: 53.5%*; TRPC6 inh conf: 40.0%*; TRPC6 act conf: inactive

Results for CSc1ccccc1OC1CCN(Cc2ccccc2)CC1 ?
TRPC6 inhibitor: inactive; TRPC4 potent: inactive; TRPC4 inh: inactive; TRPC4 agonist: inactive; TRPC6 activator: 12.2*; Kir21 inh: -12.7*; HEK293 MPD ctr-2: 195.5%*; HEK293 MPD ctr 2-2: inactive; TRPC4/MOR mod: 40.0%*; TRPC4 ctr inh 2: 63.0%*; TRPC6 inh conf: inactive; TRPC6 act conf: 77.0%*

How did COc1cc(/C=N/Nc2nc(=O)[nH]nc2C)cc([N+](=O)[O-])c1O do in these assays?
TRPC6 inhibitor: inactive; TRPC4 potent: inactive; TRPC4 inh: inactive; TRPC4 agonist: inactive; TRPC6 activator: inactive; Kir21 inh: -0.44

What do the screens show for `CCCn1nc([N+](=O)[O-])c(C(C#N)c2nc3ccccc3o2)c(Cl)c1=O` (stereo not drawn)?
TRPC6 inhibitor: -7.93*; TRPC4 potent: inactive; TRPC4 inh: -5*; TRPC4 agonist: inactive; TRPC6 activator: inactive; Kir21 inh: -0.72; HEK293 MPD ctr-2: -217.0%*; HEK293 MPD ctr 2-2: inactive; TRPC4/MOR mod: -46.0%*; TRPC4 ctr inh 2: 81.0%*; TRPC6 inh conf: 68.5%*; TRPC6 act conf: inactive

How did CC1=C(C(=O)OCC2CCCO2)C(c2ccc(Cl)c(Cl)c2)NC(=O)N1 (stereo not drawn) do in these assays?
TRPC6 inhibitor: inactive; TRPC4 potent: inactive; TRPC4 inh: inactive; TRPC4 agonist: inactive; TRPC6 activator: inactive; Kir21 inh: -0.5

How did CCOC(=O)c1c(N)c2cc([N+](=O)[O-])ccc2n1C do in these assays?
TRPC6 inhibitor: inactive; TRPC4 potent: inactive; TRPC4 inh: inactive; TRPC4 agonist: inactive; TRPC6 activator: inactive; Kir21 inh: -0.91

What do the screens show for `CCOC(=O)N1CCN(C(=O)COc2ccc3ccccc3c2Br)CC1`?
TRPC6 inhibitor: -6.59*; TRPC4 potent: inactive; TRPC4 inh: inactive; TRPC4 agonist: inactive; TRPC6 activator: inactive; Kir21 inh: -0.76; HEK293 MPD ctr-2: inactive; HEK293 MPD ctr 2-2: inactive; TRPC4/MOR mod: 12.5%*; TRPC4 ctr inh 2: inactive; TRPC6 inh conf: inactive

What do the screens show for `Cc1cc(C(=O)Nc2ccon2)cs1`?
TRPC6 inhibitor: inactive; TRPC4 potent: inactive; TRPC4 inh: inactive; TRPC4 agonist: inactive; TRPC6 activator: inactive; Kir21 inh: 0.01
